Measured values pooled from the literature.
Protocols differ between the studies behind these lines.
Target: Serine/threonine-protein kinase 16 (STK16, Homo sapiens, UniProt O75716)

With CN(C)CC#Cc1ccc(OCCCc2sc(N3CCc4cccc(C(=O)Nc5nc6ccccc6s5)c4C3)nc2C(=O)O)c(F)c1 the remaining binding was 92% (cell-free assay; competition with immobilised ligand; 1 µM).
The remaining binding of CNC(=O)[C@@H]1CC[C@@H](n2c(-c3ccc4cnccc4c3)nc3ccc(C(=O)NCc4cccc(C(N)=O)c4)cc32)C1 is reported as 100% (binding; competition with immobilised ligand; 1 µM).
The remaining binding of C=CC(=O)N1CCC(C(=O)NCC(=O)N2CCN(c3nc(-c4cnc(N)nc4C(F)F)nc(N4CCOCC4)n3)CC2)CC1 is reported as 92% (binding; competition with immobilised ligand; 1 µM).
The remaining binding of CN(C)c1nccc(-c2cnn3ncccc23)n1 is reported as 87% (binding; 1 µM).
The remaining binding of CNC(=O)Nc1ccc2c(c1)CC[C@@]21OC(=O)N(CC(=O)N(Cc2ccc(F)cc2)[C@@H](C)C(F)(F)F)C1=O is reported as 84% (cell-free assay; competition with immobilised ligand; 1 µM).
The remaining binding of O=C(Nc1c[nH]nc1C(=O)NC1CCNCC1)c1cc(F)cc(F)c1 is reported as 100% (binding; competition with immobilised ligand; 1 µM).
With O=C(c1ccc(Nc2ncc(Cl)c(-c3cc4ccccc4s3)n2)cc1)N1CCC(N2CCCC2)CC1 the remaining binding was 5.6% (binding; competition with immobilised ligand; 1 µM).
With COc1ccnn2ncc(-c3ccnc(N(C)C)n3)c12 the remaining binding was 85% (binding; 1 µM).
For O=C(c1ccc(Nc2nccc(-c3cc4ccccc4s3)n2)cc1)N1CCC(N2CCCC2)CC1, the remaining binding was 18% (binding; competition with immobilised ligand; 1 µM).
COc1ccc2cc(OCC3(C(=O)O)CN(C(=O)c4ccc(F)cc4)C3)ccc2c1 has a remaining binding of 88% (cell-free assay; competition with immobilised ligand; 1 µM).
O=C(NCCCN1CCOCC1)c1ccc(Nc2ncc(Cl)c(-c3ccc(Cl)s3)n2)cc1 gave a remaining binding of 1.1% (binding; competition with immobilised ligand; 1 µM).
For c1cncc(-c2cccc(Nc3nccc(NC4CCCCC4)n3)c2)c1, the remaining binding was 42% (binding; competition with immobilised ligand; 10 µM).
CC1CCCN1c1nccc(-c2cnn3ncccc23)n1 (stereo not drawn) gave a remaining binding of 86% (binding; 1 µM).
COc1cccc(CNC(=O)c2nc3scc(COCc4ccc(C(=O)O)cc4)c3c(=O)[nH]2)c1 gave a remaining binding of 87.2% (cell-free assay; competition with immobilised ligand; 1 µM).
N[C@H]1CCN(c2nccc(-c3cnn4ncccc34)n2)C1 gave a remaining binding of 91% (binding; 1 µM).
CCCCN(CCCC)C(=O)CN1C[C@H](c2cc(OC)c3c(c2)OCO3)[C@@H](C(=O)O)[C@@H]1CC(C)(C)CCC gave a remaining binding of 100% (cell-free assay; competition with immobilised ligand; 1 µM).
The remaining binding of c1cnn2ncc(-c3ccnc(N4CCC45COC5)n3)c2c1 is reported as 78% (binding; 1 µM).
The remaining binding of CO[C@@H](C)c1c(Nc2ccc([C@H](N(C)C(=O)C3CCS(=O)(=O)CC3)C(F)(F)F)cc2)cnc2cc(Cl)nn12 is reported as 75% (cell-free assay; competition with immobilised ligand; 1 µM).
COc1cnc(Nc2cccc(S(N)(=O)=O)c2)nc1N1CCN(c2ccccc2)C(=O)C1 has a remaining binding of 30% (binding; competition with immobilised ligand; 1 µM).
C[C@@H](c1ccc(-n2cnc3c(N)ncnc32)cc1)N1CCc2nn(C)c(Cc3ccccc3)c2C1=O gave a remaining binding of 85% (binding; competition with immobilised ligand; 0.1 µM).
CN(CCCC(F)(F)F)c1nccc(-c2cnn3ncccc23)n1 has a remaining binding of 79% (binding; 1 µM).
